TAAR1 agonist – agonists of human TAAR1; Q96RJ0; CHO RD-HGA16 TAAR1, Fluo-8 calcium fluorescence; vehicle wells 0%, saturating PEA agonist 100%; activation, % at 3 µM; hit rate 0.99% among 360,000; AID 624467;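 active = activation above the mean activation of all test compounds in the run plus 3 SD, cut at about 38% in these data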
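test system = CHO RD-HGA16 cells carrying human TAAR1 plus Gα16 | schedule = 17-24 h seeding, 75 min 37 °C dye, 30 min RT | compound dosing = 3 µM single concentration | control set = DMSO and PEA EC100 | replicates = n 1 | signal = Fluo-8 fluorescence, 5 s baseline then 140 s kinetic read | measure = percent activation vs PEA EC100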
TRPN1 ag – agonists of zebrafish TRPN1 channel | HEK293 zebrafish TRPN1-YFP, Fluo-8 calcium fluorescence; 100% = response to 87 µM carbachol | activation, % at 3 µM | hit rate 0.18% among 220,000 | AID 1424;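 active = activation above its plate's cutoff, the mean activation of test wells on that plate plus 3 SD, cut at about 19% in these data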;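 also: 0% = DMSO alone and 100% = 87 µM carbachol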
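System: zebrafish TRPN1-YFP in HEK293 cells / Dosing: 3 µM single point / Timing: dye loading 1 h at 37 °C, then 30 min room temperature / Signal: Fluo-8 calcium fluorescence, excitation 470-495 nm, emission 515-575 nm / Read-out basis: percent activation from peak over basal fluorescence ratio, control-normalized / Control set: high carbachol 87 µM, low DMSO alone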
LANA-H2A inh – blocks KSHV LANA binding to histone H2A/H2B; Q9QR71; hit rate 0.6% among 320,000; inhibition, % (no concentration beside the values); AID 2629; cell-free LANA-H2A/H2B peptide, fluorescence polarization; in the data active = inhibition mostly above about 10%, no sharp cut-off; inactive = mostly below about 6.7%
GPR7 antag – antagonists of human GPR7 (neuropeptides B/W receptor 1); P48145; GPR7-expressing cells, fluorescence antagonist assay; inhibition, % at 4.4 µM; hit rate 1.1% among 290,000; in the data active = inhibition above about 16%, passing the limit was not always enough;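 also: cells stimulated with the agonist NPW; 0% = agonist with vehicle and 100% = vehicle without agonist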
TRPML3 agonist – activates the human TRPML3 channel; Q8TDD5; HEK293 TRPML3-YFP, Fluo-8 calcium fluorescence; 100% = the carbachol control signal; activation, % at 3 µM; hit rate 0.29% among 220,000;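 active = activation above its plate's cutoff, the mean activation of the plate's test wells plus 3 SD, cut at about 12% in these data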;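 also: 0% = DMSO only wells and 100% = carbachol wells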
Target sequence (Q8TDD5 whole entry, looked up): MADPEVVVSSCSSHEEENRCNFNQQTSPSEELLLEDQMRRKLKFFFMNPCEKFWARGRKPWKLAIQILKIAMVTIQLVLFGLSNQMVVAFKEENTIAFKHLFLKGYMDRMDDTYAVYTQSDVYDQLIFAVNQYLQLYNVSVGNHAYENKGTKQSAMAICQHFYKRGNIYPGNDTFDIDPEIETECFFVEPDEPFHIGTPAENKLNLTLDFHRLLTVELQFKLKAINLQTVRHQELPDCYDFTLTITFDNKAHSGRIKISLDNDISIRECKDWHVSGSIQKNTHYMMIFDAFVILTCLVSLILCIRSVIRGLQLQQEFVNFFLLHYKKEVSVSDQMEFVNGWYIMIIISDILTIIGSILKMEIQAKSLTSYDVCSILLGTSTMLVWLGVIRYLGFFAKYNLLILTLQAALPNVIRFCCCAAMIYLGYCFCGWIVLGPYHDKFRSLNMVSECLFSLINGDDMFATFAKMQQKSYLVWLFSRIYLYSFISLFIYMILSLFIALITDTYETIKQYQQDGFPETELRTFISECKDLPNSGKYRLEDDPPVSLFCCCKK
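system = HEK293 cells stably carrying human TRPML3-YFP | doses = one concentration, 3 µM nominal, 0.3% DMSO | timing = dye loading 1 h 37 °C then 30 min ambient, 125 s read | detection = Fluo-8 calcium dye fluorescence, ex 470-495, em 515-575 nm | benchmarks = high control carbachol 87 µM, low control DMSO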
TAAR1 antag – human TAAR1 antagonism | CHO RD-HGA16 TAAR1, Fluo-8 calcium fluorescence, antagonist | AID 624466 | hit rate 1.5% among 360,000 | inhibition, % at 3 µM | Q96RJ0;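 active = inhibition above a per-plate cutoff, the mean inhibition of test compounds on that plate plus 3 SD, cut at about 49% in these data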;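 also: 0% = DMSO plus EC80 beta-PEA response and 100% = DMSO alone without agonist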
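Test system – hTAAR1-expressing CHO RD-HGA16 cells, Gα16-coupled · Also added – β-PEA at EC80 concentration, post-compound challenge · Compound – 3 µM, single point · Incubation – dye loading 75 min at 37 °C, then 30 min room temperature · Measured by – Fluo-8 intracellular calcium dye fluorescence, real-time kinetic reads · Benchmarks – vehicle and agonist controls · Replicates – singlicate, one well per test compound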
GPR7 antag conf – confirmation of human GPR7 antagonists. shares compounds with GPR7 antag. GPR7-expressing cells, calcium fluorescence antagonist mode. inhibition, % at 4.4 µM. hit rate 52% among 2,400. AID 1952; in the data active = inhibition above about 24%;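 also: stimulated with the GPR7 agonist NPW; 0% = agonist plus vehicle and 100% = vehicle alone without agonist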
MCHR1 antagonist – counter-screen for GPR7 antagonists: antagonists of human MCHR1 | shares compounds with GPR7 antag | MCHR1-expressing cells, fluorescence antagonist assay | inhibition, % at 4.4 µM | hit rate 62% among 2,400 | AID 2148; in the data active = inhibition above about 22%;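 also: 0% = vehicle with agonist and 100% = vehicle without agonist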
Active calls of the source: *; · = not tested or not shown. Only some compounds are listed: those with a hit (about 3.4% of all), similar ones and a draw of the others.

SMILES | TAAR1 agonist | TRPN1 ag | LANA-H2A inh | GPR7 antag | TRPML3 agonist | TAAR1 antag | GPR7 antag conf | MCHR1 antagonist
COc1c(Br)cc(Br)cc1/C=N/n1c(C)nnc1C | 0 | 1 | -1 | 27* | 0 | -4 | 0 | 10
C[C@@H]1C=C[C@](Cc2ccccc2)(C(=O)NCCc2c[nH]c3ccccc23)N1C(=O)c1ccccc1 | 18 | 1 | -5 | 42* | 0 | 27 | 47* | 40*
CC(=O)C[C@H]1SC[C@@H](C(C)C)N1S(=O)(=O)c1ccc(C)cc1 | 1 | · | · | · | · | -17 | · | ·
CCc1c(-c2cccc(Cl)c2)ncn1CCc1ccccc1OC | 3 | · | · | · | · | 6 | · | ·
c1ccc2c(-c3[nH]ncc3CNCCCn3ncc4ccccc43)cccc2c1 | 24 | -2 | -3 | 22* | 0 | -10 | 27* | 52*
Cc1nc2cc(NC(=O)N(C)c3ccc4ccccc4c3)ccc2o1 | 2 | 2 | 5 | 32* | 0 | -5 | 11 | 26*
Cc1onc(-c2ccccc2)c1C(=O)Nc1ncc([N+](=O)[O-])s1 | 8 | · | 0 | 27* | · | -1 | 19 | 37*
COc1ccc(C2OC(=O)CC2C(=O)NC2CCCCCC2)cc1OC (stereo not given) | 4 | -1 | -1 | 26* | -1 | -2 | -9 | -2
COc1cc(C(=S)N2CCOCC2)ccc1OC(=O)c1ccc(Br)cc1 | 12 | · | -3 | 42* | · | 75* | 66* | 81*
CCCCOC(=O)C[N+](C)(C)CCOC1CC2CCC1(C)C2(C)C (stereo not given) | 13 | 0 | 2 | -2 | 1 | 2 | · | ·
FC(F)Oc1ccc(NC(=S)NCc2ccccc2)cc1 | 5 | 0 | 0 | -7 | 0 | 6 | · | ·
O=[N+]([O-])c1nn(-c2ccc3c(c2)OCCO3)n(O)c1=Nc1ccc(Cl)cc1 | 4 | -1 | 2 | 28* | -1 | -7 | 34* | 21
COc1ccc(-c2ccc(C(=O)Nc3ccc(C(C)C)cc3)c3occc23)c(C)c1 | 2 | · | · | · | · | 2 | · | ·
CN(C)S(=O)(=O)c1cccc(NC(=S)NC(=O)C2CCCCC2)c1 | 14 | 2 | -3 | 32* | 0 | -7 | 1 | 35*
C[C@@H]1C=CCCO[C@]12C(=O)N(Cc1ccc(F)cc1)c1ccccc12 | -1 | · | · | · | · | -12 | · | ·
CCN(CC)c1nc(Nc2ccccc2)nc(Oc2ccc(=O)n(C)n2)n1 | 14 | 0 | 3 | 23* | 0 | 8 | -12 | -19
CC(C)c1ccc(NC(=O)COC(=O)c2nn(C)c(=O)c3ccccc23)cc1 | 5 | · | 0 | · | · | 24 | · | ·
COCCNC(=O)C1CCC(CNS(=O)(=O)c2ccccc2)CC1 (stereo not given) | 3 | · | -1 | -15 | · | -6 | · | ·
CC(C)CN1CCCC(N2CCN(c3cccc(Cl)c3)CC2)C1 (stereo not given) | 0 | · | 3 | 27* | · | -2 | -6 | 0
CCOC(=O)c1[nH]c2ccc(OC)cc2c1NS(=O)(=O)c1ccc(OC)cc1OC | 3 | 0 | 0 | 22* | -1 | -2 | 32* | 21
CN1CCCCC(NC(=O)c2ccc(F)c(F)c2)C1=O (stereo not given) | 1 | · | · | · | · | -17 | · | ·
CCc1ccc(C2CC(c3ccccc3C)n3nc(N)nc3N2)cc1 (stereo not given) | 7 | 2 | 3 | 25* | 1 | 4 | 11 | 4
COc1cc(Nc2cc(C)n(-c3ccc(Cl)c(OC)c3)c(=O)c2)ccc1Cl | -2 | · | · | · | · | -13 | · | ·
NC(N)=NS(=O)(=O)c1ccc(NC(=S)NC(=O)Cc2ccc(Cl)cc2)cc1 | 1 | · | -8 | · | · | 2 | · | 5
O=C(CN1C2=NCCN2c2ccccc21)C12CC3CC(CC(C3)C1)C2 | 25 | 1 | 3 | 42* | 0 | -10 | 40* | 32*
SMILES | TAAR1 agonist | TRPN1 ag | LANA-H2A inh | GPR7 antag | TRPML3 agonist | TAAR1 antag | GPR7 antag conf | MCHR1 antagonist
CC(Sc1nnc(Cc2ccccc2)n1C)C(=O)NC1CC1 (stereo not given) | 5 | · | · | · | · | 4 | · | ·
CC(=O)c1cccc(OC(=O)c2ccc3c(=O)n4c(nc3c2)CCC4)c1 | · | · | -1 | · | · | · | · | ·
COC(=O)c1[nH]c2ccc(F)cc2c1NS(=O)(=O)c1ccc(OC)cc1OC | 2 | 2 | 0 | 4 | 2 | -2 | · | ·
COC(=O)C1=C(C)N(Cc2cccc(C(F)(F)F)c2)C(=NCc2cc(OC)c(OC)c(OC)c2)NC1c1cccc(C(F)(F)F)c1 (stereo not given) | 4 | · | · | · | · | -5 | · | ·
CCCN(CC(=O)Nc1ccccc1C)C(=O)c1cccc(S(=O)(=O)N2CCc3ccccc3C2)c1 | 6 | · | 2 | 30* | · | 59* | 28* | 55*
Cc1cccc(C)c1NC(=O)CNC(=O)c1ccc2ccccc2n1 | 6 | · | 2 | · | · | -12 | · | ·
O=C(CNS(=O)(=O)c1ccc(Br)s1)NCCc1ccc(Cl)cc1 | 3 | · | -3 | 25* | · | 19 | 3 | 34*

From PubChem BioAssay
